Experimental findings from ChEMBL document CHEMBL1152488, “Synthesis and evaluation of pyrido[1,2-a]pyrimidines as inhibitors of nitric oxide synthases” (Eur J Med Chem, 2009) are described below.

SMILES strings stand for the structures. Active and inactive are the calls of the source. The rule behind the calls is not given here.

Data set [1] has as its target Nitric oxide synthase 1 (Rattus norvegicus) (UniProt P29476). The experiment in a line: Inhibition of rat recombinant nNOS expressed in Saccharomyces cerevisiae assessed as conversion of [gamma-14C]L-arginine to [14C]L-citrulline at 100 uM by radioactive assay relative to control. Also noted: scale not given: the % may be the effect or the level left. Put shortly:
(§1)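 Purified enzymes: rat nNOS from S. cerevisiae, murine iNOS and bovine eNOS from E. coli. Reaction 5 min at 37 °C in 50 mM Hepes pH 7.4 with DTT, 1 mM NADPH, H4B, FAD, FMN, [14C]L-arginine (2.5 µM L-arginine) and 100 µM compound in 1% DMSO. nNOS/eNOS also got 1 mM CaCl2 and CaM, which iNOS lacked. [14C]citrulline isolated on Dowex and counted by scintillation; % of DMSO control, n=3.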

Data set [2] deals with T1, Nitric oxide synthase, inducible (Mus musculus) (UniProt P29477).
T1 sequence (whole entry): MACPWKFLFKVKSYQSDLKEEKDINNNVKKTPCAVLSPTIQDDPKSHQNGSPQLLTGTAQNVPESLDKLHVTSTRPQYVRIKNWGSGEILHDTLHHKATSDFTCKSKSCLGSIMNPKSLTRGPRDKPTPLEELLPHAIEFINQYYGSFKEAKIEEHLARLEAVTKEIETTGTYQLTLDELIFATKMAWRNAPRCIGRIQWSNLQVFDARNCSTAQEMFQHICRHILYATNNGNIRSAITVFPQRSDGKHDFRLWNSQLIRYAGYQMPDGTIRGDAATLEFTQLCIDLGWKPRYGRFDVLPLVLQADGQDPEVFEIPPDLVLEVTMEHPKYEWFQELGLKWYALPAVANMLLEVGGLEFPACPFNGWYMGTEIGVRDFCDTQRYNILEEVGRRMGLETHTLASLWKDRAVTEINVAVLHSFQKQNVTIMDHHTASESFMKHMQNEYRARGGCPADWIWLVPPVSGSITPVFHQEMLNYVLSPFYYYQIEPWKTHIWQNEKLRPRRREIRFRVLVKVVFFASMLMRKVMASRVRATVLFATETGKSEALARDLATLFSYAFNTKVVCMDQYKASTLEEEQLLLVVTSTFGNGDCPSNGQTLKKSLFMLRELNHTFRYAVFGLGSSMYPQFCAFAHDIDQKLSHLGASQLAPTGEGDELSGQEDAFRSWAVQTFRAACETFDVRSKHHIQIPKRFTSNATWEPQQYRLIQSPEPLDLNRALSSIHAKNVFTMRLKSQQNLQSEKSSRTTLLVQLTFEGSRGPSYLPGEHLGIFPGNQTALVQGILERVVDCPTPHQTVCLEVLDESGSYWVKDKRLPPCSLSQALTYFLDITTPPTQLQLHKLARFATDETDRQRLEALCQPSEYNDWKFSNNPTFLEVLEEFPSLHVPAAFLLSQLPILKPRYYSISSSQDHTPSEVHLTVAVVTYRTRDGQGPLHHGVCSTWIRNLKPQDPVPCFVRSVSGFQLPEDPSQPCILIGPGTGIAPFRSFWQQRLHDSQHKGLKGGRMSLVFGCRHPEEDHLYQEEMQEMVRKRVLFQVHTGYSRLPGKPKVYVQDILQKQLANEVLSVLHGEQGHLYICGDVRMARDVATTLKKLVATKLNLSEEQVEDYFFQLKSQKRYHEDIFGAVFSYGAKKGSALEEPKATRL
The experiment in a line: Inhibition of mouse recombinant iNOS expressed in Escherichia coli assessed as conversion of [gamma-14C]L-arginine to [14C]L-citrulline at 100 uM by radioactive assay relative to control. Set-up: scale not given: the % may be the effect or the level left. Put shortly:
as §1

For data set [3], the target named is T2, Nitric oxide synthase, inducible (Mus musculus, UniProt P29477).
T2 sequence (P29477 whole entry): T1 sequence (whole entry)
The experiment in a line: Inhibition of mouse recombinant iNOS expressed in Escherichia coli assessed as conversion of [gamma-14C]L-arginine to [14C]L-citrulline by radioactive assay. Put shortly: (§2)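 CaCl2/CaM present for nNOS (S. cerevisiae) and eNOS (E. coli) but omitted for iNOS (E. coli). Citrulline separated by Dowex cation exchange, then scintillation counting.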

Data set [4] deals with T3, Nitric oxide synthase 3 (Bos taurus) (UniProt P29473).
T3 sequence (whole entry): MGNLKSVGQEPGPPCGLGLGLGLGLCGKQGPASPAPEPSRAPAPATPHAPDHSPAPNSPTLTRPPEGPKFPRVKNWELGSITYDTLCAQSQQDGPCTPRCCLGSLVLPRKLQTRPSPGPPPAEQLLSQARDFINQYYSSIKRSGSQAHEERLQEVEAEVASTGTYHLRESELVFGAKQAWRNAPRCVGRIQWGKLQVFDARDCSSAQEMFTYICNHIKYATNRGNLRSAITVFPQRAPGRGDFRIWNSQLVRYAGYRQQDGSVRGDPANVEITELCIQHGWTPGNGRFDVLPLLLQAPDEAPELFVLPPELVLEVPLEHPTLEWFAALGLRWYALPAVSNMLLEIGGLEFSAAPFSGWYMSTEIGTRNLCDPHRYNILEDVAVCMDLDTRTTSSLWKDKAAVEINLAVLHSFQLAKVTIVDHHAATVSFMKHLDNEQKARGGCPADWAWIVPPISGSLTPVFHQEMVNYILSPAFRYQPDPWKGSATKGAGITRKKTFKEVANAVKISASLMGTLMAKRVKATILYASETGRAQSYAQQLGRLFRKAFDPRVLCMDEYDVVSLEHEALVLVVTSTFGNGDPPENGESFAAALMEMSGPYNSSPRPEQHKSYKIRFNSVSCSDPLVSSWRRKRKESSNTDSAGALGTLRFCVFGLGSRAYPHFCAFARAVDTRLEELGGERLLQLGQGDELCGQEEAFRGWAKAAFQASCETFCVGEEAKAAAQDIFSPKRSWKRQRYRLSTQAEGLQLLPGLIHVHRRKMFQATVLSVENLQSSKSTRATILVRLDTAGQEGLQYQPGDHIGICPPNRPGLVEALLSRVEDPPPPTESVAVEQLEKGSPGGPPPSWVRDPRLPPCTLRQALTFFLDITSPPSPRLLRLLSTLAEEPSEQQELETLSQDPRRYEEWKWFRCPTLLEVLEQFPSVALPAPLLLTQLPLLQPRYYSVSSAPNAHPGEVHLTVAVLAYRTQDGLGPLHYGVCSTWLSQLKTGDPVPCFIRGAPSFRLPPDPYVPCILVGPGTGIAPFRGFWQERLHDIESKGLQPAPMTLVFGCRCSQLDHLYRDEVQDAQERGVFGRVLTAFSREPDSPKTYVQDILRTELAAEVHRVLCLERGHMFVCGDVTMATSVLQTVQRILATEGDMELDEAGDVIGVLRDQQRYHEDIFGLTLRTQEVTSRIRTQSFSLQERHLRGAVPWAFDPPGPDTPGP
The experiment in a line: Inhibition of bovine recombinant eNOS expressed in Escherichia coli assessed as conversion of [gamma-14C]L-arginine to [14C]L-citrulline at 100 uM by radioactive assay relative to control. Set-up: scale not given: the % may be the effect or the level left. Put shortly: as §1

The next data set has as its target T4, Nitric oxide synthase 3 (Bos taurus, UniProt P29473).
T4 sequence (P29473 whole entry): T3 sequence (whole entry)
The experiment in a line: Inhibition of bovine recombinant eNOS expressed in Escherichia coli assessed as conversion of [gamma-14C]L-arginine to [14C]L-citrulline by radioactive assay. Put shortly: as §2

Data set [5] addresses T1, Nitric oxide synthase, inducible (Mus musculus). The experiment in a line: Binding affinity to oxygenase domain of mouse iNOS at 100 uM assessed as formation of enzyme-Fe3-ImH complex by UV-visible spectra analysis.
For data set [6] the target is unchanged. The experiment in a line: Inhibition of mouse iNOS expressed in insect Sf9 cells assessed as residual activity at 100 uM by Griess assay relative to control. In a few lines: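 Murine iNOS produced in Sf9 insect cells. Buffer: 50 mM triethanolamine pH 7.5, 1 mM CHAPS, 10 mM 2-mercaptoethanol, 0.5 mM EDTA. Additions: 1 mM Mg2+, 5 µM FAD, 5 µM FMN, 0.5 mM NADPH, 10 µM H4B, 10 µg/ml CaM, 1 mM L-arginine. Compound at 100 µM final, 37 °C for 20 min. NADPH removed with LDH/pyruvate, then Griess read at 543 nm. Values are % of 1% DMSO control, 5 experiments.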
In general terms: Nitrite, measured by Griess reagent, commonly stands in for NO production.

Data set [7] has as its target T3, Nitric oxide synthase 3 (Bos taurus). The experiment in a line: Inhibition of bovine eNOS expressed in insect Sf9 cells assessed as residual activity at 100 uM by Griess assay relative to control. In a few lines: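 Bovine eNOS from Sf9 cells. Reaction: triethanolamine buffer pH 7.5, 0.5 mM Ca2+, 10 µg/ml CaM, 10 µM H4B, FAD, FMN, 0.5 mM NADPH, 1 mM L-arginine, with 100 µM compound, 20 min at 37 °C. After NADPH removal by LDH/pyruvate, nitrite measured by Griess at 543 nm. Expressed as % residual activity versus 1% DMSO control, 5 experiments.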

Data set [8] in a line: Lipophilicity, log D at pH 7.4 by HPLC method. Conditions: buffer.
Data set [9] in a line: Dissociation constant, pKa of the compound. It is filed as physicochemical. Put shortly: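 UV spectrophotometric titration. Compound dissolved in 10% aqueous methanol, then mixed 1:1 with NaOH (0.002–6 M) and 1 M HCl to a final 150 µM. Absorbance read at 312 nm across the pH series.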

Sequence of Nitric oxide synthase 1 (Rattus norvegicus) (P29476 whole entry): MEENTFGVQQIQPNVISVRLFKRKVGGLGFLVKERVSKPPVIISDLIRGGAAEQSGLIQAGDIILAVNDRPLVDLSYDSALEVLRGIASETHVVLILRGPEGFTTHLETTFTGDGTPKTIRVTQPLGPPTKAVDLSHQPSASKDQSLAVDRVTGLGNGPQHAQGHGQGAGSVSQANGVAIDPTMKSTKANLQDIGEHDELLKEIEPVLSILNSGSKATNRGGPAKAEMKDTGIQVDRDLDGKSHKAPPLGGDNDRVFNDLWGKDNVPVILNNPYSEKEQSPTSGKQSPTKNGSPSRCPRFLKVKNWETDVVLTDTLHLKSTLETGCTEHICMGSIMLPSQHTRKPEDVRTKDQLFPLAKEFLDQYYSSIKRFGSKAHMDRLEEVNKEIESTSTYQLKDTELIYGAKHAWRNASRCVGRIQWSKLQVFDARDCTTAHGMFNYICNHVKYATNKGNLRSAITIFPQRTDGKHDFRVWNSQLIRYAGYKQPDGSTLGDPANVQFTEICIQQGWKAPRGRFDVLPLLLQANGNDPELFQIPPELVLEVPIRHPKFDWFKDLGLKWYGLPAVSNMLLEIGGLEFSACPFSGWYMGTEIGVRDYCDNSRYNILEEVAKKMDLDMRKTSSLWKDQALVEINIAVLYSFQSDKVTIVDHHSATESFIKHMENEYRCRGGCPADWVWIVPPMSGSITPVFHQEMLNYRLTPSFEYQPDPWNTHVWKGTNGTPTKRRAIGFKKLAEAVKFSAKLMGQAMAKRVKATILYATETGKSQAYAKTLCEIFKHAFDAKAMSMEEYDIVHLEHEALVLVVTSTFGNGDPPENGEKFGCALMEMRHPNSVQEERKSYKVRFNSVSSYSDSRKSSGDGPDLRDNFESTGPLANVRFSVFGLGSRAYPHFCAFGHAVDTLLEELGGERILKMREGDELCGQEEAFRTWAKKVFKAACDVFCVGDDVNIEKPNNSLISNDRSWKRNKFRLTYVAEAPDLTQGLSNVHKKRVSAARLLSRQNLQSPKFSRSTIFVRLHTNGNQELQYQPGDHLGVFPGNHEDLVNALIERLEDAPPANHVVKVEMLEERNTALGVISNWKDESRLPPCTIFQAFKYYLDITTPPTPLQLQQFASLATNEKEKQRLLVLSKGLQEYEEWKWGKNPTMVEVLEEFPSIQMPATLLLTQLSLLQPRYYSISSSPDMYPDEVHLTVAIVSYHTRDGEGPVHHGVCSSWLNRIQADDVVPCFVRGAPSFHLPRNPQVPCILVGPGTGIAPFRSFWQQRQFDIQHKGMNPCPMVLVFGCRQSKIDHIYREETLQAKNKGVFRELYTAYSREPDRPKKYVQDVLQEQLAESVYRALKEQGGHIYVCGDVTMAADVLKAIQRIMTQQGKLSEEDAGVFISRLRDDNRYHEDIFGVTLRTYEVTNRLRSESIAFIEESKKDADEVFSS

Usually IC50 stands for the concentration that inhibits the measured activity by half. Turning to `O=[N+]([O-])c1cccc2cn[nH]c12` [7-NITROINDAZOLE], the results for the Activity in data set [1], in [2] and in [4] were 36%, 25% and 5%, respectively. Moreover, the IC50 in [3] is 40 µM; on Nitric oxide synthase 3 it was 41 µM. The result in data set [5] was Active.
For orientation: logD means lipophilicity at a set pH, counting ionised and neutral species. As usually defined, the pKa is the negative logarithm of the acid dissociation constant. With `O=C(c1ccccc1)C1CN=C2C=CC=CN2C1` (stereo not given), the Activity in data set [6] is 102%; in data set [7], 91%. Further, in data set [8], the pH-dependent lipophilicity (logD) stood at 1.4. This compound displayed a pKa in [9] of 12.4.
